Results reported in paper PMC7841779 (ACS Omega, 2021).

How the values were obtained:
MDA-MB-231 cells = assay: MTT cell viability assay, MDA-MB-231; format: cell-based, human; conditions: highest dose 100 μM, compared to unconjugated [Re(CO)3(H2O)3]+
4T1 cells = assay: MTT cell viability assay, 4T1; format: cell-based, mouse; conditions: highest dose 100 μM, compared to unconjugated [Re(CO)3(H2O)3]+
Method in brief: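 4T1 cells were kept in DMEM with 10% FBS and penicillin/streptomycin at 37 °C, 5% CO2, then seeded at 2000 cells/100 μL. Test compound or free [Re(CO)3(H2O)3]+ was applied at 0.1–100 μM for 24 h. Cells were washed 3× with PBS and grown 48 h in DMEM/10% FBS. MTT was added for 4 h, cells were solubilised with SDS, and absorbance was read at 595 nm.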

LHRH receptor = biological target: T1, LHRH receptor (Homo sapiens, UniProt P30968); assay: LHRH receptor competition assay of 99mTc conjugate, MDA-MB-231; format: cell-based; conditions: MDA-MB-231 cells, cotreatment with 100 μg LHRH, 1 μCi, 37 °C, γ counter; n = 3
T1 sequence (P30968 1-328): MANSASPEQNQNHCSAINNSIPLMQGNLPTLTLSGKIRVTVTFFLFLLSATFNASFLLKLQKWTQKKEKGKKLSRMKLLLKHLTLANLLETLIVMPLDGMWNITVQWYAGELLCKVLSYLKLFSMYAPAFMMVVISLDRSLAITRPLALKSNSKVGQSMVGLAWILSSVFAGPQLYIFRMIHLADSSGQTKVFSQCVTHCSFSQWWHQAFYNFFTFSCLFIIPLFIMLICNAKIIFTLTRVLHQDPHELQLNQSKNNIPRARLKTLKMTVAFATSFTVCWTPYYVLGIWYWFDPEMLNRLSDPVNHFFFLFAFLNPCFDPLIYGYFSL
Method in brief: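 MDA-MB-231 cells were grown in DMEM with 5 mM L-glutamine, 1% penicillin/streptomycin and 10% FBS at 37 °C, 5% CO2. Cells were seeded at 2 × 10^5 per well and cultured 48 h. 1 μCi (0.037 MBq) of 99mTc-labelled conjugate was added together with 100 μg LHRH and incubated at 37 °C for 15, 30, 60 and 120 min (n = 3). Cells were washed 3× in PBS, trypsinised and γ-counted. Uptake is % of cell counts over total counts, reported as mean ± SEM.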

Substance	cytotoxicity at the highest dose (MDA-MB-231 cells)	cytotoxicity at the highest dose (4T1 cells)	cell uptake with LHRH cotreatment (competition) (LHRH receptor)
Re-Acdien-peg-LHRH: PEGylated Acdien-peg-LHRH chelated with [Re(CO)3(H2O)3]+	did not induce cytotoxicity	did not induce cytotoxicity	–
^99mTc-Acdien-LHRH: Acdien-LHRH radiolabeled with [99mTc(CO)3]+ from Isolink kit	–	–	decrease
Re-Acdien-LHRH: Acdien-LHRH reacted with equimolar [Re(CO)3(H2O)3]+; nonradioactive rhenium-LHRH conjugate	did not induce cytotoxicity	–	–
